Screening data: PubChem, The Scripps Research Institute Molecular Screening Center
OXTR agonist – activates the human oxytocin receptor; P30559; CHO-OTR cells, Fluo-8 calcium fluorescence; normalized: DMSO 0%, oxytocin 100%; activation, % at 3 µM; 320,000 tested, 0.32% active;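 active = activation above the mean of all tested compounds plus 3 SD, cutoff set per screening run, cut at about 20% in these data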;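 note: peak over basal fluorescence ratio from a 100 s FLIPR kinetic read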
Target sequence (P30559 whole entry, looked up): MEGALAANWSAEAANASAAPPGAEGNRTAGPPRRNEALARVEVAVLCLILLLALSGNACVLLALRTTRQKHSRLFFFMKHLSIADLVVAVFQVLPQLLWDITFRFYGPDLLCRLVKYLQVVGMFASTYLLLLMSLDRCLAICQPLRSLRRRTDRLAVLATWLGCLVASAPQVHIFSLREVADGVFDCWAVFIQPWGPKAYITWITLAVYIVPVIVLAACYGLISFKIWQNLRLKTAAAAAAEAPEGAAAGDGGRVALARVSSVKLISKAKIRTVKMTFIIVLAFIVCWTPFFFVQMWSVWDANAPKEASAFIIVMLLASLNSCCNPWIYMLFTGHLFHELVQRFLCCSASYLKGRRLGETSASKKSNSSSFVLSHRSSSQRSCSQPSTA
TRPML3 agonist – agonists of human TRPML3 channel; HEK293 TRPML3-YFP, Fluo-8 calcium fluorescence; 100% = the carbachol control signal; activation, % at 3 µM; 220,000 tested, 0.29% active;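 active = activation above its plate's cutoff, the mean activation of the plate's test wells plus 3 SD, cut at about 12% in these data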
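Test system: TRPML3-YFP stable HEK293 cells. Doses: single point at 3 µM. Incubation: dye loading 1 h 37 °C then 30 min ambient, 125 s read. Signal: Fluo-8 calcium dye fluorescence, ex 470-495, em 515-575 nm. Measure: percent activation from peak-to-basal fluorescence ratio, scaled between DMSO and carbachol.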
zfTRPN1 agonist – zebrafish TRPN1 (NompC) channel agonism; HEK293 zebrafish TRPN1-YFP, Fluo-8 calcium fluorescence; 100% = response to 87 µM carbachol; activation, % at 3 µM; 220,000 tested, 0.18% active; AID 1424;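 active = activation above its plate's cutoff, the mean activation of test wells on that plate plus 3 SD, cut at about 19% in these data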
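Material: zebrafish TRPN1-YFP in HEK293 cells; Doses: single test compound dose, 3 µM nominal, 0.3% DMSO; Timing: dye loading 1 h at 37 °C, then 30 min room temperature; Technique: intracellular calcium fluorescence with Fluo-8; Benchmarks: high carbachol 87 µM, low DMSO alone.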
OXTR potentiate – potentiates the human oxytocin receptor response | activation, % at 3 µM | AID 2445 | P30559 | CHO-OTR cells, Fluo-8 calcium fluorescence, potentiator mode; 0% = oxytocin EC15, 100% = EC100 | 320,000 tested, 0.061% active;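 active = activation above that plate's cutoff, the mean activation of tested compounds plus 3 SD, cut at about 6.6% in these data, passing the limit was not always enough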
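Material: human OTR in CHO cells. Compound: 3.0 µM, one dose. Timing: compound 6 min at room temperature before oxytocin, 100 s read. Evaluation: % activation of max/min ratio relative to oxytocin controls. Replication: single well per compound, singlicate. Signal: Fluo-8 calcium dye fluorescence.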
V1aR counter – counter-screen for oxytocin receptor agonists: human V1a receptor agonists; P37288; CHO-V1R cells, Fluo-8 calcium fluorescence, agonist mode; 0% DMSO, 100% 3 nM vasopressin; activation, % at 3 µM; 320,000 tested, 0.25% active; AID 2797;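 active = activation above the mean activation of all tested compounds plus 3 SD, per screening run, cut at about 20% in these data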;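 note: signal is peak over basal fluorescence ratio across a 100 second FLIPR read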
Of the large screens only hits and unclear results are named; the others gave an inactive call. Rows were chosen to be rich in hits. Some 0.58% of all compounds tested hit in one or more screens of this group.

CC(=O)NNC(=S)NC(=O)c1cccc([N+](=O)[O-])c1	none
CC(C)CCN(C(=S)Nc1cccc(F)c1)C1CCN(C(C)C)CC1	none
O=C(NNC(=S)NC(=O)c1ccccc1)c1ccc([N+](=O)[O-])cc1	OXTR agonist 34, V1aR counter 33 (no result: TRPML3 agonist, zfTRPN1 agonist)
Cc1cccc(NC(=O)c2cc3cc([N+](=O)[O-])ccc3s2)n1	none
Nc1c(C(=O)NCc2ccccc2)nnn1Cc1ccccc1	none
CC(C)(C)C(=O)/C=c1\s/c(=C\c2ccc(-c3ccc([N+](=O)[O-])cc3)o2)c(=O)n1CC(=O)NC(N)=O	OXTR agonist 36, TRPML3 agonist 16, zfTRPN1 agonist 31, V1aR counter 47
COc1ccccc1N1CCN(c2nccc(C)n2)CC1	none (no result: TRPML3 agonist, zfTRPN1 agonist)
CC(C)c1cccc(C(C)C)c1NC(=O)COC(=O)C1=COCCO1	none
CCOc1cccc(C2C(C(=O)c3ccco3)=C(O)C(=O)N2c2nnc(C)s2)c1 (configuration not stated)	none (no result: TRPML3 agonist, zfTRPN1 agonist)
N#Cc1c(NC(=S)NC(=O)c2ccccc2)sc2c1CCN(CCc1ccccc1)C2	OXTR agonist 28, TRPML3 agonist 14, zfTRPN1 agonist 24, V1aR counter 57
O=C(COC(=O)c1ccccc1)Nc1ncc([N+](=O)[O-])s1	none (no result: TRPML3 agonist, zfTRPN1 agonist)
Nc1nc(C2CC2)c(Sc2sc(N)nc2C2CC2)s1	OXTR agonist 24.6, V1aR counter 25.1
Cn1cccc1/C=C1\CCC/C(=C\c2cccn2C)C1=O	OXTR agonist 75, V1aR counter 44
Oc1ccc(Cl)cc1CNCc1ccc(F)c(F)c1	none (no result: TRPML3 agonist, zfTRPN1 agonist)
CCc1ccc(NC(=O)C2(c3ccccc3)CC2(Cl)Cl)cc1 (configuration not stated)	OXTR agonist 25.4, V1aR counter 30.4
CCc1ccc(NC(=O)C(CC)c2ccccc2)cc1 (configuration not stated)	OXTR agonist 27, V1aR counter 35
CC(OC(=O)CNC(=O)c1ccc2ccccc2c1)C(=O)N(C)C1CCCCC1 (configuration not stated)	none (no result: TRPML3 agonist, zfTRPN1 agonist)
Cc1cccc(N2C(=O)C(Oc3ccc(Cl)cc3Cl)C2C=O)c1C (configuration not stated)	none
CCCOc1ccc(S(=O)(=O)Nc2ccccn2)c2ccccc12	none (no result: TRPML3 agonist, zfTRPN1 agonist)
O=C(COc1ccc(/C=N/NC(=O)c2ccccc2)cc1)Nc1ccc([N+](=O)[O-])cc1	none
O=S(=O)(c1ccc(Cl)c2ccccc12)N1CCCC1	none
CC(C)N1CCN(Cc2ccc3c(c2)Cc2ccccc2-3)CC1CCO (configuration not stated)	none
O=C1/C(=C/c2ccc(N3CCCC3)cc2)NC(=S)N1C1CC1	OXTR agonist 115, V1aR counter 84
COc1cc(-c2n[nH]c(=S)n2/N=C/c2cccn2C)cc(OC)c1OC	OXTR agonist 72, TRPML3 agonist 35, zfTRPN1 agonist 64, V1aR counter 51
C=CCOc1ccc(CN(C)c2ccc(S(=O)(=O)N3CCN(C)CC3)cc2[N+](=O)[O-])cc1	none (no result: TRPML3 agonist, zfTRPN1 agonist)
O=C(COc1ccc(Cl)cc1)Nc1ncc([N+](=O)[O-])s1	TRPML3 agonist 20, zfTRPN1 agonist 30 (no result: OXTR agonist, OXTR potentiate, V1aR counter)
CCN(CC)c1ccc2cc(-c3nc(-c4ccc(OC)cc4)cs3)c(=O)oc2c1	OXTR agonist 453.8, TRPML3 agonist 66.6, zfTRPN1 agonist 64.0, V1aR counter 296.6
CC(=O)Nc1ccc(NC2CCCCC2NS(=O)(=O)c2ccc(Cl)cc2)cc1 (configuration not stated)	none (no result: TRPML3 agonist, zfTRPN1 agonist)
Cc1cnc(NC(=O)CSc2ncc(-c3ccccc3)n2Cc2ccco2)s1	OXTR agonist 26, V1aR counter 30
CC(C)CN1C(=O)/C(=C/c2c(N3CCc4ccccc4C3)nc3ccccn3c2=O)SC1=S	none (no result: OXTR agonist, OXTR potentiate, V1aR counter)
O=C(Cc1ccc(Br)cc1)Nc1ncc([N+](=O)[O-])s1	TRPML3 agonist 14, zfTRPN1 agonist 21
CN1CCC(N(C)S(=O)(=O)c2ccc(NC(=O)COc3ccc(Cl)cc3)cc2)CC1	OXTR agonist 25, V1aR counter 24 (no result: TRPML3 agonist, zfTRPN1 agonist)
CC1=CC(=O)c2ccccc2C1=O	none
CCOc1ccc(NS(=O)(=O)c2ccc(C(=O)NCc3ccccn3)cc2)cc1	OXTR agonist 30.9, V1aR counter 26.9 (no result: TRPML3 agonist, zfTRPN1 agonist)
COc1ccc(N=Nc2nc3cc(Br)c(Br)cc3n2C)c(OC)c1	TRPML3 agonist 19.6, zfTRPN1 agonist 24.8
